Screening data deposited in PubChem by The Scripps Research Institute Molecular Screening Center.
TCR-CD3 inh – inhibitors of human TCR-CD3 interaction | inhibition, % at 9.4 µM | actives 0.37% (n = 360,000) | TAMRA-labeled TCR probe fluorescence, biochemical;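 note: recombinant mutant TCR 2C K166C tagged with TAMRA read by polarization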
DDE Tn6 FP inh – inhibitors of Tn6 peptide binding to human fibrin DD(E) | P02675 | Fibrin DD(E) TRITC-Tn6 fluorescence polarization displacement | inhibition, % at 8.3 µM | actives 0.21% (n = 370,000) | AID 720509;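 active = inhibition above a per-campaign cutoff: mean of compounds within control limits plus 3 SD, cut at about 15% in these data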
HTRA1 inhibitor – HTRA1 (human) protease inhibition; inhibition, % at 5.96 µM; actives 0.5% (n = 340,000); Q92743; recombinant HTRA1, FP-rhodamine activity-based probe, fluorescence polarization; in the data active = inhibition above about 36%
Target sequence (Q92743 whole entry, looked up): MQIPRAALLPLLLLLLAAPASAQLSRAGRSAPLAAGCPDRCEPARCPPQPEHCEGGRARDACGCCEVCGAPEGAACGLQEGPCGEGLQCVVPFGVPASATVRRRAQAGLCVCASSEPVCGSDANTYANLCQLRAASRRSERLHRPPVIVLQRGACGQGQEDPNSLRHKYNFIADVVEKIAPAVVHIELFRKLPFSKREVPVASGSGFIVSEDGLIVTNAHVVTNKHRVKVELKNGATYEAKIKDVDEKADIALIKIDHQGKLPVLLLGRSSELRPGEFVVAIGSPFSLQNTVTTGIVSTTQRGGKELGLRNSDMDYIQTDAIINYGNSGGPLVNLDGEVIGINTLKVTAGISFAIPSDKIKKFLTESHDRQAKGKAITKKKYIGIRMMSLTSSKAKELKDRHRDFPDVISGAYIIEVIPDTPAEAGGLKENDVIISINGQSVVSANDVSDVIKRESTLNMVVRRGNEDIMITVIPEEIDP
SIAE inh – human SIAE inhibition, primary screen; Q9HAT2; SIAE FP-Rh probe binding, fluorescence polarization; inhibition, % at 9.66 µM; actives 0.69% (n = 370,000); AID 1053197;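 active = inhibition above a cutoff: mean of compounds within the control limits plus 3 SD of those, cut at about 17% in these data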
Tn7 DDE FP – inhibitors of Tn7 peptide binding to human fibrin DD(E); P02675; FP displacement of FITC-Tn7 peptide from fibrin DD(E); 0% = median of compound wells per plate; inhibition, % at 8.3 µM; actives 0.13% (n = 370,000);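 active = inhibition above the mean of compounds falling within the control limits plus 3 SD of them, cut at about 14% in these data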
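Assay system: Human clot-derived fibrin DD(E) complex | Buffer or medium: Tris/NaCl/CaCl2 buffer, pH 7.8 | Repeats: One replicate per compound | Benchmarks: Aha-Tn7 high control | Measure: % inhibition scaled between sample-field median and high-control FP | Schedule: 10 min plus 3 h, room temperature | Signal: Fluorescence polarization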
mABHD4 FP – ABHD4 (mouse) inhibition, primary FP screen; actives 0.54% (n = 370,000); purified mABHD4, FP-Rh probe fluorescence polarization; inhibition, % at 8.92 µM; Q8VD66;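 active = inhibition exceeding the mean over every tested compound plus 3 SD, cut at about 30% in these data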
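Test system: mABHD4 protein | Buffer or medium: HEPES pH 7.0 buffer, 150 mM NaCl, 0.01% Pluronic F-127 | Probe or stimulus: FP-Rh fluorescent activity-based probe, added after compound pre-incubation | Timing: Pre-incubation 45 min, probe exposure 60 min, at 25 °C | Technique: Fluorescence polarization, excitation 525 nm, emission 598 nm, BODIPY TMR filters | Repeats: Single well per compound (singlicate)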
BSA probe FL – BSA probe counter-screen for TCR-CD3 inhibitors; shares compounds with TCR-CD3 inh; TAMRA-labeled BSA probe fluorescence counterscreen; inhibition, % at 9.4 µM; actives 10% (n = 1,200); in the data active = inhibition above about 23%
TCR-CD3 conf – confirmation of human TCR-CD3 interaction inhibitors; shares compounds with TCR-CD3 inh; TAMRA-labeled TCR probe fluorescence binding assay; inhibition, % at 9.4 µM; actives 48% (n = 1,200); AID 652036
Of the large screens only hits and unclear results are named; the others gave an inactive call (follow-up assays come after a bar, where shown). Rows were chosen to be rich in hits. Some 1.8% of all compounds tested hit in one or more screens of this group. Cut-off read from the data, not from the text of the source, unless noted: active = inhibition above about 19%; inactive = the rest.

Cc1ccc(NC(=O)NNC(=O)c2cc3ccccc3cc2O)cc1C	TCR-CD3 inh 21 | BSA probe FL inactive | TCR-CD3 conf inactive
C=CCn1c(O)c(N=NC(=O)CNC(=O)/C=C/c2ccco2)c2ccccc21	TCR-CD3 inh 23 | BSA probe FL inactive | TCR-CD3 conf 20
CC(C)OCCCNC(=O)Cn1ncc2c(=O)oc3ccccc3c21	none
Cc1nonc1NC(=O)CSc1nc(C23CC4CC(CC(C4)C2)C3)nc2ccccc12	TCR-CD3 inh 20.2 | BSA probe FL inactive | TCR-CD3 conf inactive
C#CCOCCOCCOCCNc1nc(N2CCOCC2)nc(N2CCN(C(=O)[C@H](Cc3ccc(O)cc3)n3cc([C@@H](N)C(C)CC)nn3)CC2)n1 (stereo partly drawn)	TCR-CD3 inh 20 | BSA probe FL inactive | TCR-CD3 conf inactive
Cc1cn([C@H]2C[C@H](O)[C@@H](/C=C/C(=O)NCC(c3ccccc3)c3ccccc3)O2)c(=O)[nH]c1=O	none (no result: HTRA1 inhibitor)
C=CCNC(=S)NNC(=O)c1cccn(Cc2cccc(Cl)c2)c1=O	TCR-CD3 inh 27 | BSA probe FL inactive | TCR-CD3 conf 25
COC(=O)CCN(C(=O)c1ccc(N2CCCC2)c([N+](=O)[O-])c1)c1ccccn1	none
CC(C)CNC(=O)C1Nc2ccc(C(F)(F)F)cc2C2C=CCC12 (stereo not drawn)	none
COc1ccc(OC)c(N2C(=NC(=O)C3CCCCC3)SC3CS(=O)(=O)CC32)c1 (stereo not drawn)	TCR-CD3 inh 41 | BSA probe FL inactive | TCR-CD3 conf inactive
CCOC(=O)C1CCN(C(=O)c2ccc(OCC(=O)Nc3ccc(OCC)cc3)c(OC)c2)CC1	none
CC(C)[C@H](NC(=O)c1ccccc1)C(=O)OCC(=O)Nc1ccc(S(=O)(=O)N2CCOCC2)cc1	none
CC(C)(C)c1ccc(C(=O)Nc2cccc(C(=O)N3CCOCC3)c2)cc1	none
C=CCNC(=S)NNC(=O)c1cc(O)ccc1O	TCR-CD3 inh 38 (no result: HTRA1 inhibitor) | BSA probe FL inactive | TCR-CD3 conf 23
N#Cc1ccc(CC(=O)c2ccccc2)[nH]c1=O	TCR-CD3 inh 59.8, DDE Tn6 FP inh 16.6, mABHD4 FP 42.9 | BSA probe FL inactive | TCR-CD3 conf inactive
Cc1ccc(C(=O)Nc2cccc([N+](=O)[O-])c2)cc1S(=O)(=O)Nc1ccc(NC(=O)c2ccccc2)cc1	TCR-CD3 inh 29.9 | BSA probe FL inactive | TCR-CD3 conf 23.2
CC1CCCN(C(=O)NC2CC(=O)N(c3ccc4c(c3)OCCO4)C2)C1 (stereo not drawn)	none
O=C(CCc1nnc(CCCCc2ccccc2)o1)N1CCC(N2CCCC2)CC1	TCR-CD3 inh 24.2 | BSA probe FL inactive | TCR-CD3 conf inactive
C[C@H](NC(=O)c1nc[nH]c1C(=O)N[C@@H](CCCCNC(=O)OC(C)(C)C)C(=O)OC(C)(C)C)C(=O)OCc1ccccc1	TCR-CD3 inh 27 | BSA probe FL inactive | TCR-CD3 conf inactive
CCCNC(=O)C1(C)CCN(Cc2cc(-c3ccccc3)on2)C1 (stereo not drawn)	none (no result: HTRA1 inhibitor)
Nc1ccc2c(c1)C(=O)c1ccccc1-2	none
COc1cccc(C(=O)NNC(=O)c2ccc3ccccc3c2O)c1	TCR-CD3 inh 40 | BSA probe FL inactive | TCR-CD3 conf 36
O=C(N/N=C/c1cc(Br)ccc1O)c1ccncc1	none
COc1ccc(CN2CCNC(=O)C2CC(=O)NC2CCOCC2)c(F)c1 (stereo not drawn)	none
O=S(=O)(c1ccccc1)N1CCCCC1CCc1ccccc1 (stereo not drawn)	none
COc1ccccc1C(=O)NC(=O)Cn1nc(C)c([N+](=O)[O-])c1C	none
Cc1cc(C(=O)N/N=C/c2cc(Cl)cc([N+](=O)[O-])c2O)n[nH]1	TCR-CD3 inh 28.2 | BSA probe FL inactive | TCR-CD3 conf 33.8
COc1ccccc1NC(=O)NNC(=O)c1ccc2ccccc2c1O	TCR-CD3 inh 36 | BSA probe FL inactive | TCR-CD3 conf 25
N#CCC(=O)Nc1ccc(C(=O)OCC(=O)Nc2cccc(C(F)(F)F)c2)cc1	TCR-CD3 inh 34.8 | BSA probe FL inactive | TCR-CD3 conf inactive
CC(=O)Nc1ccc(C(=O)OCC(=O)NCc2ccc3c(c2)OCO3)cc1	none
O=C(NCCCl)NNC(=O)c1cc2ccccc2cc1O	TCR-CD3 inh 19 | BSA probe FL inactive | TCR-CD3 conf inactive
C[C@H](O)[C@@H]1CN2CCc3ccc(-c4ccc5c(c4)OCO5)cc3[C@@H]2C[C@@H]1N(C)CC1CCCCC1	none (no result: TCR-CD3 inh, HTRA1 inhibitor)
O=S(=O)(Nc1cccc2ncccc12)c1cccc(C(F)(F)F)c1	TCR-CD3 inh 20.4 | BSA probe FL inactive | TCR-CD3 conf inactive
CC(Oc1ccc(Cl)cc1)C(=O)Nc1ccc(S(=O)(=O)Nc2nccs2)cc1 (stereo not drawn)	none
Cn1ccc2c(N3CCCC3)cc3c(c21)C1CCC3C1 (stereo not drawn)	none (no result: HTRA1 inhibitor)
NC(=O)CCC1NC(=S)N(Cc2ccccc2)C1=O (stereo not drawn)	TCR-CD3 inh 34.0 | BSA probe FL inactive | TCR-CD3 conf 44.5
Cc1ccc(C(=O)OCC(=O)NNC(=O)COc2ccc(Cl)cc2)c(O)c1	TCR-CD3 inh 27 | BSA probe FL inactive | TCR-CD3 conf inactive
O=C(NNC(=O)c1ccccc1O)c1ccc(S(=O)(=O)Nc2ccccc2)cc1	TCR-CD3 inh 29 | BSA probe FL inactive | TCR-CD3 conf inactive
COC(=O)[C@@]1(Cc2ccc(OC)cc2)[C@H]2c3cc(C(=O)N4CCCC4)n(Cc4ccc(C)o4)c3C[C@H]2CN1C(=O)c1ccccc1	TCR-CD3 inh 60 (no result: HTRA1 inhibitor) | BSA probe FL inactive | TCR-CD3 conf inactive
O=c1[nH]c(C(Cl)Cl)nc2sc3c(c12)CCN(Cc1ccccc1)C3	TCR-CD3 inh 25.1 | BSA probe FL inactive | TCR-CD3 conf inactive
COc1ccc(C(=O)NNC(=S)NC(=O)c2ccc(Br)o2)cc1OC	TCR-CD3 inh 19.6 | BSA probe FL inactive | TCR-CD3 conf 25.2
CCOc1ccc(NS(=O)(=O)c2ccc(C(=O)NNC(=O)c3ccccc3O)cc2)cc1	TCR-CD3 inh 23 | BSA probe FL inactive | TCR-CD3 conf 23
CCN(CC(=O)Nc1ccc(OC)cc1)C(=O)c1ccc2c(c1)NC(=O)C(C)S2 (stereo not drawn)	none
O=C(CN1C(=O)NC2(CCCCC2)C1=O)N1CCN(S(=O)(=O)c2cccc(F)c2)CC1	none
COC(=O)[C@H](C(C)C)N(CCCc1cn(Cc2ccccc2)nn1)S(=O)(=O)c1ccccc1Br	none (no result: TCR-CD3 inh, HTRA1 inhibitor)
Oc1ccc(/C=C/c2nc(-c3ccccc3O)n(-c3ccccc3)n2)cc1	TCR-CD3 inh 46 | BSA probe FL inactive | TCR-CD3 conf inactive
Cc1ccc(C)c(NC(=O)NNC(=O)c2cc3ccccc3cc2O)c1	TCR-CD3 inh 22 | BSA probe FL inactive | TCR-CD3 conf inactive
COc1ccccc1CNC(=O)CN1C(=O)NC2(CCCCCCC2)C1=O	none
